Columns and labels:
[1] = molecular target: Adrenergic receptor alpha-1 (Homo sapiens) (UniProt P35348+P25100+P35368); experiment: Selectivity ratio of alpha-1 receptor to that of NMDA was determined; assay type: protein assay
[2] = molecular target: Glutamate [NMDA] receptor; experiment: Displacement of [3H]25-6981 from N-methyl-D-aspartate glutamate receptor; assay type: protein-complex assay
[3] = molecular target: T1, Adrenergic receptor alpha-1 (Homo sapiens, UniProt P35348+P25100+P35368); experiment: (§1) In vitro binding affinity towards Alpha-1 adrenergic receptor by displacing [3H]prazosin radioligand; assay type: protein assay
T1 sequence (P35348 whole entry): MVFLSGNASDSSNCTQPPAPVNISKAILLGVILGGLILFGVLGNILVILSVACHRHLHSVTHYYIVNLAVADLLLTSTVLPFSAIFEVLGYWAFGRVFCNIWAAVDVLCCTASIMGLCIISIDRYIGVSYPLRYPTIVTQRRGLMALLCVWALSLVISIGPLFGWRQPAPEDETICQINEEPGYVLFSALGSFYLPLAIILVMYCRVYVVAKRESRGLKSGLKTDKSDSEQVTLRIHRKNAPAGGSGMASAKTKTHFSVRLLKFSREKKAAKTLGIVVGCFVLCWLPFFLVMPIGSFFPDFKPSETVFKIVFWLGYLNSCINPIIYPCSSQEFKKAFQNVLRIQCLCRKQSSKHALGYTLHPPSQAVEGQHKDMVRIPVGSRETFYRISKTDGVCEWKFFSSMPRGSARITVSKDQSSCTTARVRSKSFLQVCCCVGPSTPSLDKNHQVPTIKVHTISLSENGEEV
T1 sequence (P25100 whole entry): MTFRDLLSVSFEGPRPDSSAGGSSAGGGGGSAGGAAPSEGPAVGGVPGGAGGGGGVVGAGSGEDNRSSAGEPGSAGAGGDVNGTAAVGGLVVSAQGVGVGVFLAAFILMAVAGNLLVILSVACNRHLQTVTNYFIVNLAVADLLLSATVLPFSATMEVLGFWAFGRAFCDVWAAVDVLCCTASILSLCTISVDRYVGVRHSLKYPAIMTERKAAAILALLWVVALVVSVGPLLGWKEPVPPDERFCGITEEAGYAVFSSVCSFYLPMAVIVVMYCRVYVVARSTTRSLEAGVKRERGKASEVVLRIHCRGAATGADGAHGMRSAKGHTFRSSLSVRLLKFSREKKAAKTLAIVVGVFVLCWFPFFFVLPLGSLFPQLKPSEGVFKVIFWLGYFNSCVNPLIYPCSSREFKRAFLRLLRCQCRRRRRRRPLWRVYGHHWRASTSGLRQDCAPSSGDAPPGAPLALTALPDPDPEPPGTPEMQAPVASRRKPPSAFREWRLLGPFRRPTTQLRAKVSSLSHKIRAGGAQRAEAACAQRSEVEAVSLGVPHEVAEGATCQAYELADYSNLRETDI
T1 sequence (P35368 whole entry): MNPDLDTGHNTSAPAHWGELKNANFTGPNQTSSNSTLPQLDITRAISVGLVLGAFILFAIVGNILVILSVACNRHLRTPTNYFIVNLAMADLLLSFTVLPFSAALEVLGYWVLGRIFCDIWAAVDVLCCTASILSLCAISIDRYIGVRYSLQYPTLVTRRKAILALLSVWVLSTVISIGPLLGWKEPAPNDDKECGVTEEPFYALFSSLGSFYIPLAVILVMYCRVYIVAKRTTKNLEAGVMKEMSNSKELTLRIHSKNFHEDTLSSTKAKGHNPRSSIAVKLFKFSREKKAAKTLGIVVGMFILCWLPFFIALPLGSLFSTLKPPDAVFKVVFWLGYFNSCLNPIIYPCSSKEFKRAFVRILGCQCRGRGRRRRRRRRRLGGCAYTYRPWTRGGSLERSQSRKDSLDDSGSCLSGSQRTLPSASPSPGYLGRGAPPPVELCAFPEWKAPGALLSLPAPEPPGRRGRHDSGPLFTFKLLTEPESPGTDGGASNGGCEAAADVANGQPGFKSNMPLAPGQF

Mus musculus = experiment: In vivo evaluation for sound induced seizures in DBA/2 mice on intraperitoneal administration of compound 30 minutes before testing; assay type: functional; conditions: ip
Method in brief: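 Mice given the compound intraperitoneally, then tested in the standard sound-induced seizure assay. An ED50 in mg/kg was derived for protection.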

[4] = molecular target: Glutamate receptor ionotropic, NMDA 2B (Rattus norvegicus, UniProt P35439+Q00960); experiment: Evaluated for in vitro inhibition of recombinant rat NR1C/2B receptor expressed in xenopus oocytes; assay type: cell-based, Oocyte
Sequence of Glutamate receptor ionotropic, NMDA 2B (Q00960 whole entry, one chain of several): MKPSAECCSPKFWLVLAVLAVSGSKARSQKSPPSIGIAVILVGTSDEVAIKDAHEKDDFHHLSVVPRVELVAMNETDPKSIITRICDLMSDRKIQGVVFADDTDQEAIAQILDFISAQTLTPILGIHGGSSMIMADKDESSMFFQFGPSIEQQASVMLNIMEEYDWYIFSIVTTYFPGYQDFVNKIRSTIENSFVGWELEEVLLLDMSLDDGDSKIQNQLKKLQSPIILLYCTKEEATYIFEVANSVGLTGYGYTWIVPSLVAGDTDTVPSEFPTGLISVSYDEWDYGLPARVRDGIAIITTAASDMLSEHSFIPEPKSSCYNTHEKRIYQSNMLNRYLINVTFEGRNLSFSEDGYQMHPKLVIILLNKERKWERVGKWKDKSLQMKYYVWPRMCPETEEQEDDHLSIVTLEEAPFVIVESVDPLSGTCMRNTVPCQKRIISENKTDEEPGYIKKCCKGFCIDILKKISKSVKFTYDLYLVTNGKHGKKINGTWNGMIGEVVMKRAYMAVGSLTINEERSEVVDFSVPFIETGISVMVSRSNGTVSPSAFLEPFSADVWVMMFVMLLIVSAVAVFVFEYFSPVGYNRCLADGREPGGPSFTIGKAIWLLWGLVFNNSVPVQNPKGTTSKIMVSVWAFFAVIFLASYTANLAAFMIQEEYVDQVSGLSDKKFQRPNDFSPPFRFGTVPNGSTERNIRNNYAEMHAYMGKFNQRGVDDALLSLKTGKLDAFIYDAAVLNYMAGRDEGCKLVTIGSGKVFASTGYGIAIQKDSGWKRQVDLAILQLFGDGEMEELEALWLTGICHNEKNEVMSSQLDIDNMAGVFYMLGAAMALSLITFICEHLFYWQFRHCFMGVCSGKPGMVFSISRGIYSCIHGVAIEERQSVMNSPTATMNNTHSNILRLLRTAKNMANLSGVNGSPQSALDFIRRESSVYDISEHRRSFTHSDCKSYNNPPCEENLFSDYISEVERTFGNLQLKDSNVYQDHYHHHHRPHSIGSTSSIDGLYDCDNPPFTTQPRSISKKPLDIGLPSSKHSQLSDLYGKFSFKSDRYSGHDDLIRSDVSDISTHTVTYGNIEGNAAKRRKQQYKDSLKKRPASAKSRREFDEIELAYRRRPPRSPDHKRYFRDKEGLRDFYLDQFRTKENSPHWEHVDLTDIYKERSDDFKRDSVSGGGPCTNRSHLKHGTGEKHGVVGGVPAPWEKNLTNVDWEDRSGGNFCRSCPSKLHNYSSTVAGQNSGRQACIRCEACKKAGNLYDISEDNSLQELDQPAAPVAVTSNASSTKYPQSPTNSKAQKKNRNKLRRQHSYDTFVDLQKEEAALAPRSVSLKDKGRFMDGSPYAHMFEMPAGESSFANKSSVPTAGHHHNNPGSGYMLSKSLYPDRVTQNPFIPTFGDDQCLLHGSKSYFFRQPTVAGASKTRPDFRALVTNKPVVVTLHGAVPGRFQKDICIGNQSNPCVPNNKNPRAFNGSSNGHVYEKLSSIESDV
Method in brief: (§2)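 Two-electrode voltage clamp on Xenopus oocytes expressing recombinant rat NMDA receptors, NR1C/2A or NR1C/2B subunit combination. Concentrations spanned 10 nM–[…]. Values are the geometric mean of three experiments.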

[5] = molecular target: Glutamate receptor ionotropic, NMDA 2A (Rattus norvegicus, UniProt P35439+Q00959); experiment: Evaluated for in vitro inhibition of recombinant rat NR1C/2A receptor expressed in xenopus oocytes; assay type: cell-based, Oocyte; method in brief: as §2
Sequence of Glutamate receptor ionotropic, NMDA 2A (Q00959 whole entry, one chain of several): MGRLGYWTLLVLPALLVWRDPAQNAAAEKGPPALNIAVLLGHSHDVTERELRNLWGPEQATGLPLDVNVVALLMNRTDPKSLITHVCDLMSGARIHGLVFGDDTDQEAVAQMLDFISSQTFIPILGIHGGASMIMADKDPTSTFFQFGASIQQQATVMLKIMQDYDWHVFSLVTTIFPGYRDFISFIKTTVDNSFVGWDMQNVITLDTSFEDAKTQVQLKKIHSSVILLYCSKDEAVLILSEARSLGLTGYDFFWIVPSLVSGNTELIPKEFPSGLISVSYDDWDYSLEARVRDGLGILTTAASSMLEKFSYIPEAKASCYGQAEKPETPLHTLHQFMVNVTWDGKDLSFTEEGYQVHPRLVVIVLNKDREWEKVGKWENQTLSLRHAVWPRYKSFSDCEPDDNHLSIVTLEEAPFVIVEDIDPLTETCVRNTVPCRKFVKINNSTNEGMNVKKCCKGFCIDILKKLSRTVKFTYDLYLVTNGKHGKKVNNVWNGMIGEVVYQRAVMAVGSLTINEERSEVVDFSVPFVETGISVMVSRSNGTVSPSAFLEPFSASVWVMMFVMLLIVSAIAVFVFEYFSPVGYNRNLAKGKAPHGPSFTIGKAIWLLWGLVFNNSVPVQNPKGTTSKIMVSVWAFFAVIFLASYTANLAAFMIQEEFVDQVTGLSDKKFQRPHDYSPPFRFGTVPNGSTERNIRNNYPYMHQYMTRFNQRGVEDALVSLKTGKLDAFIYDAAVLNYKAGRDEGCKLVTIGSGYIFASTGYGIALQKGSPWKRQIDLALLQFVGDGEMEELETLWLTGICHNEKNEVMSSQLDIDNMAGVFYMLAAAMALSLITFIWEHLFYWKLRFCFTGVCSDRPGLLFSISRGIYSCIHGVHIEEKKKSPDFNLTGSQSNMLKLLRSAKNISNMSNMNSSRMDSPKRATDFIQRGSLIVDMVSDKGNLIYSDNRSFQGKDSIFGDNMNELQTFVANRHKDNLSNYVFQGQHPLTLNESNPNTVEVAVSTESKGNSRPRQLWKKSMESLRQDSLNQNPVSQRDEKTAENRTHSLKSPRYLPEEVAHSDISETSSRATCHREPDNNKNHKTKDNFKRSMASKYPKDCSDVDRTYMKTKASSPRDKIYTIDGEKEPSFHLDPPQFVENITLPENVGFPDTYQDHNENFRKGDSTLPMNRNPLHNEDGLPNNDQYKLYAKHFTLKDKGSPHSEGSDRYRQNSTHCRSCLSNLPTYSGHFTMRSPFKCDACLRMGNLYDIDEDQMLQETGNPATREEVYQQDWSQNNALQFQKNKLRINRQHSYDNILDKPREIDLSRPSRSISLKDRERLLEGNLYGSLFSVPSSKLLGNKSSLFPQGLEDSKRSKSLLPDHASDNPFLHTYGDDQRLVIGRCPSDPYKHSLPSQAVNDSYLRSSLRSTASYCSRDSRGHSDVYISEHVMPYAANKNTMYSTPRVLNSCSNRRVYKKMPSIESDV

[6] = molecular target: T2, Alpha-1A adrenergic receptor (Homo sapiens, UniProt P35348); experiment: as §1
T2 sequence (P35348 whole entry): T1 sequence (P35348 whole entry)

Selectivity ratio [1]	Ki [2]	Ki [3]	IC50 [4]	IC50 [5]	Ki [6]	SMILES	ED50 (Mus musculus)
200	22.6 nM	4512 nM				Oc1ccc(CC(O)CN2CCC(O)(Cc3ccccc3)CC2)cc1 (stereo not given)	
32	5.6 nM	180 nM				C[C@@H](CN1CCC(Cc2ccccc2)CC1)[C@@H](O)c1ccc(O)cc1	
374	15 nM	5610 nM				Oc1ccc(CC(O)CN2CCC(O)(Cc3ccc(Cl)cc3)CC2)cc1 (stereo not given)	
789	7.5 nM	5915 nM				Cc1ccc(CC2(O)CCN(CC(O)Cc3ccc(O)cc3)CC2)cc1 (stereo not given)	
	4.9 nM		19 nM	> 10000 nM	7300 nM	Cc1ccc(CC2(O)CCN(C[C@H](O)Cc3ccc(O)cc3)CC2)cc1	10 mg/kg
27	22.6 nM	610 nM				O=C(Cc1ccc(O)cc1)CN1CCC(Cc2ccccc2)CC1	
216		2439 nM				Oc1ccc(CC(O)CN2CCC(O)(Cc3ccc(Br)cc3)CC2)cc1 (stereo not given)	
27	3.4 nM	91.5 nM				CC(Cc1ccc(O)cc1)CN1CCC(Cc2ccccc2)CC1 (stereo not given)	
15		305 nM				COC(Cc1ccc(O)cc1)CN1CCC(Cc2ccccc2)CC1 (stereo not given)	
6	3.8 nM	24.4 nM				Oc1ccc(C(O)CCN2CCC(Cc3ccccc3)CC2)cc1 (stereo not given)	
	7.5 nM				7300 nM	Cc1ccc(CC2(O)CCN(C[C@@H](O)Cc3ccc(O)cc3)CC2)cc1	25 mg/kg
80		305 nM				Oc1ccc(CC(O)CN2CCC(Cc3ccccc3)CC2)cc1 (stereo not given)	
